Measurements: ChEMBL document CHEMBL2086311, “UDP made a highly promising stable, potent, and selective P2Y6-receptor agonist upon introduction of a boranophosphate moiety” (Bioorg Med Chem, 2012)

target: T1, P2Y purinoceptor 6 (Homo sapiens, UniProt Q15077); assay: Agonist activity at human P2Y6 receptor; format: functional; conditions: not given
Method in brief: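 Human P2Y6 receptor-GFP construct stably expressed in 1321N1 astrocytoma cells (no endogenous P2X/P2Y). Cells loaded with 2 µM fura-2/AM plus 0.02% pluronic acid in Na-HBS (pH 7.4), 30 min, 37 °C. Superfused at 37 °C with nucleotide, usually 10^-8 M to at least 10^-5 M. [Ca2+]i read as 340/380 nm excitation ratio, emission 510 nm. EC50 from concentration–response curves.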

T1 sequence (Q15077 whole entry, the tested form may be a part): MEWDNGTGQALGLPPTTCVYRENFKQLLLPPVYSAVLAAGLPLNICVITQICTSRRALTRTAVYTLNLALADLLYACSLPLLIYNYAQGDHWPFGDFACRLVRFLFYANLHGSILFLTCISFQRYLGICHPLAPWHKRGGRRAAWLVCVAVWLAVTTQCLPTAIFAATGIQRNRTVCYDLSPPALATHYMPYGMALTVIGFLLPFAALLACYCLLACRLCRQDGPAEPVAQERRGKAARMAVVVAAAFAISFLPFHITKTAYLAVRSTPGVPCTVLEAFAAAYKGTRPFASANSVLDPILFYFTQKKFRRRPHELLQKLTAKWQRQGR

SMILES | EC50 [nM]
O=c1ccn([C@@H]2O[C@H](COP(=O)(O)OP(=O)(O)S)[C@@H](O)[C@H]2O)c(=O)[nH]1 (stereo partly specified) | 28
O=c1ccn([C@@H]2O[C@H](COP(=O)(O)OP(=O)(O)O)[C@@H](O)[C@H]2O)c(=O)[nH]1 [URIDINE_DIPHOSPHATE] | 47

target: P2Y purinoceptor 4 (Homo sapiens, UniProt P51582); assay: Agonist activity at human GFP-tagged P2Y4 receptor expressed in human 1321N1 cells assessed as intracellular calcium mobilization by fura2/AM-based fluorescence spectrophotometry; format: functional, cell-based; conditions: not given
Method in brief: (§1)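 Human P2Y2, P2Y4 or P2Y6 receptors with GFP fusion, stably expressed in 1321N1 astrocytoma cells (no endogenous P2X/P2Y), selected with 0.5 mg/mL G418. Cells on coverslips at ~80% density were loaded with 2 µM fura 2/AM plus 0.02% pluronic acid in Na-HBS pH 7.4 for 30 min at 37 °C. Nucleotide was superfused at 37 °C, usually 10^-8 to ≥10^-5 M, sometimes to 10^-4 M. Read-out was 340/380 nm excitation ratio at 510 nm emission. Values are mean maximal amplitude ± SE.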

Chain of P2Y purinoceptor 4 (P51582 whole entry, the tested form may be a part): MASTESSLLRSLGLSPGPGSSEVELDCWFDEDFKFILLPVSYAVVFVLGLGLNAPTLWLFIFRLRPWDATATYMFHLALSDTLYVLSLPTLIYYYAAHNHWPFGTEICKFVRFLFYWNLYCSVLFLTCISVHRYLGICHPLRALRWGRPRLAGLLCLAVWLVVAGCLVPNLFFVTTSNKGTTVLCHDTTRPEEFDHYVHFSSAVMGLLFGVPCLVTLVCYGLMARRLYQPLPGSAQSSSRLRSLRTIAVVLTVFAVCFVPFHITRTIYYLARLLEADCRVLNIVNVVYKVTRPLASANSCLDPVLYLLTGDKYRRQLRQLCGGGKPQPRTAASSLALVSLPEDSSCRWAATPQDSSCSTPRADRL

EC50 [nM] | SMILES
900 | O=c1ccn([C@@H]2O[C@H](COP(=O)(O)OP(=O)(O)OP(=O)(O)O)[C@@H](O)[C@H]2O)c(=O)[nH]1 [URIDINE TRIPHOSPHATE]

target: T1, P2Y purinoceptor 6; assay: Agonist activity at human GFP-tagged P2Y6 receptor expressed in human 1321N1 cells assessed as intracellular calcium mobilization by fura2/AM-based fluorescence spectrophotometry; format: functional, cell-based; conditions: not given; method in brief: as §1

EC50 [nM] | SMILES
20100 | B[P@](=O)(OC[C@H]1O[C@@H](n2cc(OC)c(=O)[nH]c2=O)[C@H](O)[C@@H]1O)O[P@@](=O)(O)OP(=O)(O)O
150 | O=c1ccn([C@@H]2O[C@H](COP(=O)(O)OP(=O)(O)O)[C@@H](O)[C@H]2O)c(=O)[nH]1 [URIDINE_DIPHOSPHATE]

SMILES | EC50 [nM]
B[P@@](=O)(OC[C@H]1O[C@@H](n2cc(OC)c(=O)[nH]c2=O)[C@H](O)[C@@H]1O)OP(=O)(O)O | 8

system: not listed separately; assay: Half life in KCl/HCl buffer by 31P-NMR analysis at pH 1.4; format: physicochemical; conditions: not given
Method in brief: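 Sodium salt dissolved in KCl/HCl buffer pH 1.4 containing D2O, held at 37 °C. 31P NMR spectra taken at 15 min, 1 h or 24 h intervals, about every 24 h in multi-day runs. Hydrolysis rate taken from change in integration of one starting-material phosphate signal over time, fit to a pseudo-first-order model.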

SMILES | half-life [h]
O=c1ccn([C@@H]2O[C@H](COP(=O)(O)OP(=O)(O)O)[C@@H](O)[C@H]2O)c(=O)[nH]1 [URIDINE_DIPHOSPHATE] | 288
BP(=O)(OC[C@H]1O[C@@H](n2cc(OC)c(=O)[nH]c2=O)[C@H](O)[C@@H]1O)OP(=O)(O)O (stereo partly specified) | 16.9
B[P@@](=O)(OC[C@H]1O[C@@H](n2ccc(=O)[nH]c2=O)[C@H](O)[C@@H]1O)OP(=O)(O)O | 16.8

target: T2, Ectonucleotide pyrophosphatase/phosphodiesterase family member 1 (Homo sapiens, UniProt P22413); assay: Hydrolytic stability of the compound assessed as human NPP1-mediated hydrolysis measuring UMP formation after 2 hrs by HPLC analysis; format: ADME; set-up: scale not given: the % may be the effect or the level left; conditions: not given
T2 sequence (P22413 whole entry): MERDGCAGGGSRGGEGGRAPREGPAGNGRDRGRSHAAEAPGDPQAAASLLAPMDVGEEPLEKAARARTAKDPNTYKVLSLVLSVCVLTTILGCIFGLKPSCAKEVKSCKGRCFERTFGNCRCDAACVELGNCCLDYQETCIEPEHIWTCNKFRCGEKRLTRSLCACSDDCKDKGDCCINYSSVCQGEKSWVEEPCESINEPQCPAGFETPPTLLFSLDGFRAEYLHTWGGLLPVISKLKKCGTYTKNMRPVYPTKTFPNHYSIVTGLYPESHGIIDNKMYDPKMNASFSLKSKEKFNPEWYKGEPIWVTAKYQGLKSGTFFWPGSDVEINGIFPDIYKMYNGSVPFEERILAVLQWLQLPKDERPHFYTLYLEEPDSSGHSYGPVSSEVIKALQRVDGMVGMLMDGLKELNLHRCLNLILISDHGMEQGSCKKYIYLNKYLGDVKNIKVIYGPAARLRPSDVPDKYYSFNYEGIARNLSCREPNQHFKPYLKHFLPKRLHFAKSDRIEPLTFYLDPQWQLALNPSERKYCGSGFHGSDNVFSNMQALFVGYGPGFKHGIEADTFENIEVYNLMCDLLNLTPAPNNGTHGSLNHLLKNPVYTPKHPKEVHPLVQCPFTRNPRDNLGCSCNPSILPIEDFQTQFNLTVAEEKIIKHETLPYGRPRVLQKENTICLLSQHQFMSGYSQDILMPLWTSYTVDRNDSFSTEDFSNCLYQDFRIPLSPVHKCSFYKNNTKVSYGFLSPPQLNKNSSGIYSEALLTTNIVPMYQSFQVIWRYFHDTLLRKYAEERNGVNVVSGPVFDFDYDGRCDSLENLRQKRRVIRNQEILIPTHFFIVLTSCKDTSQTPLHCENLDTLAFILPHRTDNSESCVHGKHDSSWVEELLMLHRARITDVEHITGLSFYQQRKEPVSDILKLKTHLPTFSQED
Method in brief: (§2)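 Human NPP1 (56.15 µg) or NPP3 (57.78 µg) extract was pre-incubated 3 min at 37 °C in 1 mM CaCl2, 200 mM NaCl, 10 mM KCl, 100 mM Tris pH 8.5. Reaction was started with 4 mM compound stock and stopped after 2 h (NPP1) or 3 h (NPP3) in ice-cold 1 M perchloric acid, then neutralized with KOH. HPLC measured the nucleoside monophosphate peak area minus a no-enzyme acid control. Mean ± S.D. of two experiments.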

Activity [%] | SMILES
50 | O=c1ccn([C@@H]2O[C@H](COP(=O)(O)OP(=O)(O)O)[C@@H](O)[C@H]2O)c(=O)[nH]1 [URIDINE_DIPHOSPHATE]

target: T3, NPP3 (ectonucleotide pyrophosphatase/phosphodiesterase family member 3) (Homo sapiens, UniProt O14638); assay: Hydrolytic stability of the compound assessed as human NPP3-mediated hydrolysis after 3 hrs by HPLC analysis; format: ADME; conditions: human NPP3 enzyme, read-out: Activity; method in brief: as §2
T3 sequence (O14638 whole entry): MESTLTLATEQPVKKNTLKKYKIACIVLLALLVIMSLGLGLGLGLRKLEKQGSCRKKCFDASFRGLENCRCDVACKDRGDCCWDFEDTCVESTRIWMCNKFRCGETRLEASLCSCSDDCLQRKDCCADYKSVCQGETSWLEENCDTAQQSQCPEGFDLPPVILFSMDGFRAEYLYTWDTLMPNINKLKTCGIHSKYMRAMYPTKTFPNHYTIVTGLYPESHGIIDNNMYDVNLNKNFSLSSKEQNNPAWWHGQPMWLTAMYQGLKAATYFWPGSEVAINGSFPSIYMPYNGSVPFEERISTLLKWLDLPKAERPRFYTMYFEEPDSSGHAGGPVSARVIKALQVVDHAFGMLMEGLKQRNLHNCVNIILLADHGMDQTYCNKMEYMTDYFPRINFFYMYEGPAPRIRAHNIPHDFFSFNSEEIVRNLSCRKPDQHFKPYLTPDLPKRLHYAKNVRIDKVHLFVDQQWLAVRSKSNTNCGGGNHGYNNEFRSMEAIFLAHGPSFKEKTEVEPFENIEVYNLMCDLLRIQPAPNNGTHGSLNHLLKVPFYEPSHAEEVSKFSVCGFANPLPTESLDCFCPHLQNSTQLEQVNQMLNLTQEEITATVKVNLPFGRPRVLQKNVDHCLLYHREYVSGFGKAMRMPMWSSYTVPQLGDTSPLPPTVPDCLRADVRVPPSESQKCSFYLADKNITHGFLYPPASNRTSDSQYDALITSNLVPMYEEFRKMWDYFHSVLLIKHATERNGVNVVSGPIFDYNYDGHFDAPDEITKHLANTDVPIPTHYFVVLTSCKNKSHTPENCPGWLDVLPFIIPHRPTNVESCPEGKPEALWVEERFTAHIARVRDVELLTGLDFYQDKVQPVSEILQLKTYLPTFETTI

SMILES | metabolised at 3 h [%]
B[P@@](=O)(OC[C@H]1O[C@@H](n2cc(OC)c(=O)[nH]c2=O)[C@H](O)[C@@H]1O)OP(=O)(O)O | 28
COc1cn([C@@H]2O[C@H](COP(=O)(O)OP(=O)(O)O)[C@@H](O)[C@H]2O)c(=O)[nH]c1=O | 36

system: Serum; assay: Drug metabolism in human serum assessed as nucleoside 5'-monophosphate formation incubated up to 24 hrs by HPLC analysis; format: ADME, cell-free; conditions: not given
Method in brief: (§3)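 Samples held 0.1 mg compound with human blood serum (180 µL) and RPMI-1640 (540 µL) at 37 °C for 0–24 h. At each time point they were heated to 80 °C for 30 min, treated with CM Sephadex, centrifuged and chloroform-extracted. Analysis was reverse-phase HPLC on peak integrals. Degradation was taken relative to a no-serum control carried through the same workup, and half-lives came from the time course.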

Drug metabolism | SMILES
Active | O=c1ccn([C@@H]2O[C@H](COP(=O)(O)OP(=O)(O)O)[C@@H](O)[C@H]2O)c(=O)[nH]1 [URIDINE_DIPHOSPHATE]
Active | COc1cn([C@@H]2O[C@H](COP(=O)(O)OP(=O)(O)O)[C@@H](O)[C@H]2O)c(=O)[nH]c1=O

SMILES | Drug metabolism
B[P@@](=O)(OC[C@H]1O[C@@H](n2cc(OC)c(=O)[nH]c2=O)[C@H](O)[C@@H]1O)OP(=O)(O)O | Active

system: Serum; assay: Drug metabolism in human serum assessed as nucleoside formation incubated up to 24 hrs by HPLC analysis; format: ADME, cell-free; conditions: not given; method in brief: as §3

Drug metabolism | SMILES
Active | O=c1ccn([C@@H]2O[C@H](COP(=O)(O)OP(=O)(O)O)[C@@H](O)[C@H]2O)c(=O)[nH]1 [URIDINE_DIPHOSPHATE]
Active | COc1cn([C@@H]2O[C@H](COP(=O)(O)OP(=O)(O)O)[C@@H](O)[C@H]2O)c(=O)[nH]c1=O

SMILES | Drug metabolism
B[P@@](=O)(OC[C@H]1O[C@@H](n2cc(OC)c(=O)[nH]c2=O)[C@H](O)[C@@H]1O)OP(=O)(O)O | Active

system: not listed separately; assay: Half life in human serum by HPLC analysis; format: ADME, cell-free; conditions: not given
Method in brief: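 Compound (0.1 mg) incubated with human blood serum and RPMI-1640 medium at 37 °C for 0–24 h. Samples taken at 0.5–12 h intervals, heated to 80 °C for 30 min, treated with CM Sephadex and extracted with chloroform. Analysed by reverse-phase HPLC. Degradation from peak integration, corrected against a serum-free control given the same workup.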

SMILES | half-life [h]
B[P@@](=O)(OC[C@H]1O[C@@H](n2cc(OC)c(=O)[nH]c2=O)[C@H](O)[C@@H]1O)OP(=O)(O)O | 21
O=c1ccn([C@@H]2O[C@H](COP(=O)(O)OP(=O)(O)O)[C@@H](O)[C@H]2O)c(=O)[nH]1 [URIDINE_DIPHOSPHATE] | 2.4
COc1cn([C@@H]2O[C@H](COP(=O)(O)OP(=O)(O)O)[C@@H](O)[C@H]2O)c(=O)[nH]c1=O | 11.9
B[P@@](=O)(OC[C@H]1O[C@@H](n2ccc(=O)[nH]c2=O)[C@H](O)[C@@H]1O)OP(=O)(O)O | 17

system: not listed separately; assay: Agonist activity at P2Y6 receptor in New Zealand White rabbit osteoclasts assessed as intracellular calcium mobilization by fura2-based microfluorimetric technique; format: functional, cell-based; conditions: Oryctolagus cuniculus

EC50 [nM] | SMILES
140 | O=c1ccn([C@@H]2O[C@H](COP(=O)(O)OP(=O)(O)OP(=O)(O)OC[C@H]3O[C@@H](n4ccc(=O)[nH]c4=O)[C@@H]4OC(Cc5ccccc5)O[C@@H]43)[C@@H](O)[C@H]2O)c(=O)[nH]1 (stereo partly specified)
500 | O=c1ccn([C@@H]2O[C@H](COP(=O)(O)OP(=O)(O)O)[C@@H](O)[C@H]2O)c(=O)[nH]1 [URIDINE_DIPHOSPHATE]

target: T2, Ectonucleotide pyrophosphatase/phosphodiesterase family member 1; assay: Hydrolytic stability of the compound assessed as human NPP1-mediated hydrolysis measuring 5-OMe-UMP formation after 2 hrs by HPLC analysis; format: ADME; set-up: scale not given: the % may be the effect or the level left; conditions: not given; method in brief: as §2

Activity [%] | SMILES
49 | COc1cn([C@@H]2O[C@H](COP(=O)(O)OP(=O)(O)O)[C@@H](O)[C@H]2O)c(=O)[nH]c1=O

target: T4, NPP1 (ectonucleotide pyrophosphatase/phosphodiesterase family member 1) (Homo sapiens, UniProt P22413); assay: Hydrolytic stability of the compound assessed as human NPP1-mediated hydrolysis after 2 hrs by HPLC analysis; format: ADME; conditions: human NPP1 enzyme, read-out: Activity
T4 sequence (P22413 whole entry): T2 sequence (P22413 whole entry)
Method in brief: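 Human NPP1 extract (56.15 µg) pre-incubated 3 min at 37 °C in 1 mM CaCl2, 200 mM NaCl, 10 mM KCl, 100 mM Tris pH 8.5. Reaction started with 4 mM compound stock and stopped at 2 h in ice-cold 1 M perchloric acid, then neutralized with KOH. Reverse-phase HPLC. Nucleoside monophosphate peak area taken minus an acid-treated no-enzyme control. Mean of two experiments.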

SMILES | metabolised at 2 h [%]
B[P@@](=O)(OC[C@H]1O[C@@H](n2cc(OC)c(=O)[nH]c2=O)[C@H](O)[C@@H]1O)OP(=O)(O)O | 15
